The subject of data set [1] is A2058. Description: Induction of cell cycle arrest in human A2058 cells assessed as decrease in accumulation at G0/G1 phase at 10 uM after 8 hrs by propidium iodide staining based flow cytometric method. Format: functional. Summed up: (§1)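 Seeded at 3×10^5 cells/well for 24 h at 37°C, then exposed to 10 µM inhibitor or 0.5% (v/v) DMSO for 8 or 16 h. Trypsin-harvested, fixed in cold 70% ethanol at -20°C for 1 h, stained 30 min at 4°C with 50 µg/mL PI in non-lysis solution. Phase distribution (sub-G1, G0/G1, S, G2/M) read by FACScan; triplicate experiments, mean ± SE.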
Background: Flow cytometry measures light scatter and fluorescence of single cells or particles in a stream.

Data set [2] concerns the target T1, M-phase inducer phosphatase 2 (Homo sapiens) (UniProt P30305).
T1 sequence (whole entry): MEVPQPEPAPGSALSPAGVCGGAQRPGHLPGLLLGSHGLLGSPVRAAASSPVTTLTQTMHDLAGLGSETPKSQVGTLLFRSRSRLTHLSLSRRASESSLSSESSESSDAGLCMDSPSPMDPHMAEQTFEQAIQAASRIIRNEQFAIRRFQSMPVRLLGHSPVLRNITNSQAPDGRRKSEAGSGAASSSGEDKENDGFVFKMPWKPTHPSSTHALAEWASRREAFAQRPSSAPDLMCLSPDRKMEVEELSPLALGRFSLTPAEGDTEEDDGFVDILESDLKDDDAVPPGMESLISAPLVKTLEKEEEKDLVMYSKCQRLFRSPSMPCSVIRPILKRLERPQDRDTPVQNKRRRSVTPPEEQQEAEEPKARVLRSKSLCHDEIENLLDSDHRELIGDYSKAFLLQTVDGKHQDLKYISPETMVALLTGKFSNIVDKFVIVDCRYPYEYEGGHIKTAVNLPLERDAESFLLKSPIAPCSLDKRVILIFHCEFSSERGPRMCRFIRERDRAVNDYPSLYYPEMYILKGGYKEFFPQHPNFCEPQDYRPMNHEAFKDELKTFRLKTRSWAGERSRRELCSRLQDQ
Description: Inhibition of CDC25B in human A2058 cells assessed as increase in phosphorylated cdk1 level at 10 uM after 8 hrs by Western blot analysis. Format: cell-based. Summed up:
(§2)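 After 24 h at 3×10^5 cells, 8 h treatment with 10 µM inhibitor or 0.5% DMSO. Lysis in ice-cold modified RIPA with Na3VO4, NaF and protease inhibitors; Bradford-normalised equal protein on 12% SDS-PAGE. Rabbit polyclonal anti-p-Cdk1 overnight at 4°C, HRP secondary, ECL detection; β-actin loading control.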
(In western blotting, separated proteins are transferred to a membrane and probed.)

For data set [3], the system named is A2058. The experiment in a line: Induction of cell cycle arrest in human A2058 cells assessed as increase in accumulation at G2/M phase at 10 uM after 8 hrs by propidium iodide staining based flow cytometric method. Format: functional. An outline of the steps:
as §1

The subject of data set [4] is A-375. Description: Inhibition of colony formation in human A375 cells at 0.625 to 10 uM after 10 days by crystal violet staining based assay. The format is functional, cell-based. Summed up:
(§3)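 Seeded in duplicate at 4×10^2 cells/well; after 2–3 days treated with 0.5% (v/v) DMSO or 0.625–10 µM inhibitor for 10 days at 37°C. Stained 1 h with 1% crystal violet in 50% ethanol; colonies of ≥50 cells counted, expressed as percentage, mean ± SE of at least three experiments.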

Data set [5] deals with A-375. The experiment in a line: Induction of cell cycle arrest in human A375 cells assessed as increase in accumulation at G2/M phase at 10 uM after 8 hrs by propidium iodide staining based flow cytometric method. The format is functional. An outline of the steps:
as §1

The next data set has as its system hTERT-BJ. The experiment in a line: Cytotoxicity against human BJ-5ta cells at 10 uM measured up to 72 hrs by MTT assay. Format: cell-based. An outline of the steps:
(§4)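 Cells seeded at 4×10^4/well, treated 24 h after plating with inhibitor or 0.5% (v/v) DMSO vehicle for 24, 48 or 72 h. MTT added, 3 h at 37°C under 5% CO2, formazan solubilised, absorbance at 570 nm. Viability in arbitrary units, mean ± SE of at least three independent experiments versus control. Cells grown in DMEM/10% FBS at 37°C, 5% CO2; BJ-5ta cultured in 4:1 DMEM/Medium 199 with hygromycin B.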
(Formazan colour is commonly taken as a measure of viable cells.)

The target in data set [6] is T1, M-phase inducer phosphatase 2 (Homo sapiens). Description: Inhibition of N-terminal His6-tagged human CDC25B (377 to 550 residues) expressed in Escherichia coli BL21(DE3) cells assessed as reduction in Vmax using OMFP as substrate by double reciprocal Lineweaver-Burk plot analysis. An outline of the steps:
(§5)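 Recombinant CDC25 form (15–25 nM) in 20 mM Tris-HCl pH 7.8, 0.5 mM TCEP, 1% (v/v) DMSO, with or without inhibitor. Reaction started with 0.5–25 µM OMFP; O-methylfluorescein formation followed continuously at 30°C (ex 485/em 530 nm). Initial rates (AU/min) analysed in Lineweaver-Burk plots for Vmax, KM and mechanism; Ki averaged from at least three independent experiments, only roughly estimated for mixed inhibition.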

In data set [7] the test system is A2058. The experiment in a line: Cytotoxicity against human A2058 cells at 50 uM after 48 hrs by MTT assay. The format is functional, cell-based. An outline of the steps: as §4
The test system of data set [8] is A-375. The experiment in a line: Induction of cell cycle arrest in human A375 cells assessed as increase in accumulation at subG1 phase at 10 uM after 16 hrs by propidium iodide staining based flow cytometric method. The format is functional. Summed up:
as §1

The target in data set [9] is T1, M-phase inducer phosphatase 2 (Homo sapiens). Description: Inhibition of CDC25B in human A375 cells assessed as increase in phosphorylated cdk1 level at 10 uM after 8 hrs by Western blot analysis. Format: cell-based. An outline of the steps: as §2
In data set [10] the test system is A-375. The experiment in a line: Induction of cell cycle arrest in human A375 cells assessed as increase in accumulation at G2/M phase at 10 uM after 16 hrs by propidium iodide staining based flow cytometric method. Format: functional. Summed up: as §1
In data set [11] the target is T2, M-phase inducer phosphatase 3 (Homo sapiens, UniProt P30307).
T2 sequence (P30307 whole entry): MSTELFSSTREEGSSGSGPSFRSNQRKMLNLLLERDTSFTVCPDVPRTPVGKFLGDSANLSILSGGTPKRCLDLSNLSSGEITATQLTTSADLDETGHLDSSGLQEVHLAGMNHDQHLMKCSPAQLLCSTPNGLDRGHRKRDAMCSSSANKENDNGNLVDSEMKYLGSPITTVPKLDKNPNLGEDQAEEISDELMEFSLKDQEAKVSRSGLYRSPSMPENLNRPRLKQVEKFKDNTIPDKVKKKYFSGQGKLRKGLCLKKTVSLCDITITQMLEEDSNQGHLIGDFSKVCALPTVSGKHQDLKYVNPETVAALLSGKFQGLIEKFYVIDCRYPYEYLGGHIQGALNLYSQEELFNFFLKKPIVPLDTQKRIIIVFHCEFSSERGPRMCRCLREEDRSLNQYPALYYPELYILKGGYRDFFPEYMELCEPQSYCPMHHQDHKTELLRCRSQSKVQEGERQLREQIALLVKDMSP
The experiment in a line: Inhibition of N-terminal His6-tagged human CDC25C (280 to 454 residues) expressed in Escherichia coli BL21(DE3) cells using OMFP as substrate by double reciprocal Lineweaver-Burk plot analysis. Summed up:
as §5

Data set [12] has as its system A2058. Description: Inhibition of colony formation in human A2058 cells at 0.625 to 10 uM after 10 days by crystal violet staining based assay. Format: functional, cell-based. Summed up:
as §3

For data set [13], the system named is A2058. The experiment in a line: Induction of cell cycle arrest in human A2058 cells assessed as decrease in accumulation at G0/G1 phase at 10 uM after 16 hrs by propidium iodide staining based flow cytometric method. The format is functional. An outline of the steps: as §1

This passage reports Activity, inhibition and Ki results from ChEMBL document CHEMBL4311947, “Discovery of Novel Naphthylphenylketone and Naphthylphenylamine Derivatives as Cell Division Cycle 25B (CDC25B) Phosphatase Inhibitors: Design, Synthesis, Inhibition Mechanism, and in Vitro Efficacy against Melanoma Cell Lines” (J Med Chem, 2019).

pKi: −log10 of the molar value. Calls of active or inactive are those of the source. The rule behind the calls is not given here.

Broadly, the pKi is the negative decadic logarithm of the Ki, by convention in mol/L. Lower therefore signals a large Ki. With `CCOC(=O)c1cccc(Nc2cc(OC)cc3ccccc23)c1`, the outcome in the data set with A2058 [1], in the data set with A2058 [3], in the data set with A-375 [5], in the data set on A2058 [7], in the data set on A-375 [8] and with A2058 [13] was Active. Moreover, the inhibition result (in [2]; in the data set on A-375 [4]; in data set [6]; in [9]; in the data set on A2058 [12]) was “Active” in each case. The Activity entry in the data set with hTERT-BJ is given as “Non-Toxic”. Besides, in the data set on A-375 [10], the outcome was inactive. Besides, the pKi in [11] is 5.72.
